# Measurements as given in ChEMBL document CHEMBL4513216, “Probing the Open Global Health Chemical Diversity Library for Multistage-Active Starting Points for Next-Generation Antimalarials” (ACS Infect Dis, 2020).
# Assay: Toxicity liver stage against HepG2, at 10uM
# Type: cell-based
# Parameters: test concentration 10 uM, cell line HepG2-A16-CD81EGFP
# Details: human, HepG2-A16-CD81EGFP cells; read-out: INHIBITION
# In short: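 Uninfected HepG2-A16-CD81EGFP cells, 3 × 10^3 per well, 1536-well, plated on prespotted compound at 10 μM final, parasite-free screening media added to match infected plates; puromycin 10 μM positive, DMSO 0.5% negative; run in parallel with 48 h PbLuc assay at 37 °C, 5% CO2; viability by CellTiter-Glo luminescence, normalized to controls.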
row,SMILES,cytotoxicity at 10 µM [%]
1,CC(=O)NC[C@H]1COCc2nc3c(C)cccc3n21,8.65
2,c1ccc(-c2nnc([C@H]3CCN(C4CCC4)C3)o2)cc1,1.74
3,CCOC(=O)N1CCC(OC)c2ccccc2N(C)C(=O)C1 (stereo unspecified),7.58
4,O=C(NCCc1ccccn1)C1(n2cnnn2)CCCCC1,0.801
5,Cn1ccc2ccc(C(=O)Nc3nc[nH]n3)cc21,-1.55
6,O=C(Cn1cnc2sccc2c1=O)NCCc1nnc2ccccn12,3.57
7,CCn1nc(C)c2nc(C)nc(NCCc3ccccc3)c21,25.2
8,O=C(COCC1CC1)N1CCCC1c1nc(-c2ccccc2F)c[nH]1 (stereo unspecified),-0.025
9,Cc1[nH]ncc1CCCNC(=O)N1CCC(C(N)=O)CC1,-3.62
10,O=C(CCc1ccccn1)NC1CCN(c2cccc(Cl)c2)C1 (stereo unspecified),17.1
11,O=C(Cc1cccc(O)c1)NC1CCN(c2cccc(Cl)c2)C1 (stereo unspecified),17.1
12,Cc1nn(-c2ccc(F)cc2)c2[nH]nc(N)c12,13.6
13,COCCSCC(=O)NCc1ccnc(N(C)C)c1,9.88
14,COCc1cccc(C(=O)N2CCCN(C(=O)OCC(C)C)CC2)c1,-10
15,CC(C)c1nn(C)c(N(C)C)c1CNCc1ccnn1C,0.926
16,CC(C#N)CNS(=O)(=O)c1ccc(Br)c(F)c1 (stereo unspecified),-12.3
17,CN1CC(Nc2nc3c(cnn3C(C)(C)C)c(=O)[nH]2)CCC1=O (stereo unspecified),-4.26
18,COCC(O)CN(C)c1ccnc2cc(Br)ccc12 (stereo unspecified),5.02
19,CCNc1cc2c(nn1)CCN(C(=O)c1cc3ccccc3[nH]c1=O)C2,-1.41
20,Cc1occc1CNC(=O)C1CCCN1C(=O)C1CC1 (stereo unspecified),7.98
21,CC(C)CN1C(=O)CO[C@@H]2CNC[C@H]21,-110
22,COc1ccc([C@@H]2CN(c3cc(OC)ncn3)C[C@H]2N(C)C)cc1,6.98
23,N[C@@H](C(=O)N1CCN(c2ccccc2Cl)C(=O)C1)c1ccccc1,-0.823

row,SMILES,cytotoxicity at 10 µM [%]
1,CCC[C@H]1CN(Cc2ccc(N(C)C)nc2)C[C@@H]1NS(=O)(=O)CC,-11.9
2,Cc1ccc(CN2CCN(C3CCC3)CC2CCO)o1 (stereo unspecified),-2.46
3,CC(=O)NC1CCN(c2nc(N)nc3c2CCCC3)C1 (stereo unspecified),0.452
4,Cc1cc(C)c2[nH]c(=O)c(CN3CCCC4(C3)CN(C)C(=O)O4)cc2c1 (stereo unspecified),-14.3
5,O=C(c1cn(CCN2CCCCC2)nn1)N1CCSCC1,2.34
6,COCC(Nc1ncnc2sc(C)c(C)c12)c1ccnn1C (stereo unspecified),-4.53
7,O=C(O)c1cn(CC2CCCN(c3ccc4ccccc4n3)C2)nn1 (stereo unspecified),-7.14
8,CCCS(=O)(=O)c1ncc(CN2CCC(CO)CC2)n1CC1CCCO1 (stereo unspecified),7
9,CC(C)(C)N1CC(C(=O)N2CCN(CCn3cccc3)CC2)CC1=O (stereo unspecified),18.7
10,Cc1ccc(-c2nc(CNC3CCc4ncnn4C3)co2)c(C)c1 (stereo unspecified),-9.5
11,Cc1ccccc1CS(=O)(=O)CC(=O)NC1CCCCNC1=O (stereo unspecified),-7.23
12,Cc1cc(C)c(OCC(=O)NS(=O)(=O)c2cccnc2)c(C)c1,-1.35
13,Cc1cc(NC(=O)NCC(C)O)n(C)n1 (stereo unspecified),1.69
14,CC(C)c1nnc2n1CCN(CC(=O)N1CCc3ccccc3C1)C2,-5.92
15,Cc1cccc(OCCC(=O)N2CCN(S(=O)(=O)N(C)C)CC2)c1C,2.66
16,CCc1noc(C)c1C(=O)N1CCCC1c1c(C)nn(C)c1OC (stereo unspecified),-12.1
17,CC(NC(=O)NCCCn1cccn1)c1ccc2c(c1)NC(=O)CO2 (stereo unspecified),-5.07
18,CC(=O)N1Cc2ccnn2CC(C(=O)NCc2cccnc2)C1 (stereo unspecified),-97
19,COCC1c2c(cnn2C)CCN1C(=O)c1cccn1C (stereo unspecified),-94.1
20,O=C(c1ccccc1F)N1CCC2(CC1)CC(Oc1ccccn1)CO2 (stereo unspecified),-113
21,Cc1noc([C@]23COC[C@H]2CN(C(=O)CN(C)C)C3)n1,-104
22,c1ccc(CN2C[C@H]3CC[C@@H](C2)N(Cc2nnc(C4CC4)o2)C3)cc1,-8.42
23,COc1cccc(CNCC2(COc3cccnc3)C[C@@H](O)[C@@H](O)C2)c1 (stereo partly specified),-5.57
